Bioassay records (PubChem BioAssay)
PGC1a acetyl inh = lowers PGC1a acetylation signal in U2OS cells. 350,000 compounds, 0.17% hits. AlphaScreen anti-acetyl-lysine; with virally co-expressed GCN5 acetyltransferase. inhibition, % at 15.6 µM;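 active = every replicate shows inhibition of at least 40%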;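 also: 0% = neutral control wells and 100% = positive control wells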
Statin myotox sup = suppressors of simvastatin-induced myotoxicity in C2C12 myotubes; ATP luminescence, 48 h; scaled: DMSO 0, geranylgeraniol control 100; rescue of ATP level, % at 7.49 µM; 330,000 compounds, 0.78% hits;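 active = mean ATP rescue above about 67%, or every replicate alone reaching that limit, limit read from the data, passing the limit was not always enough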;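 also: myotubes were challenged with 10 µM simvastatin during compound exposure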
SIRT5 block = sirtuin-5 (human) deacylase inhibition | Q9NXA8 | Purified SirT5, succinyl-peptide AMC, trypsin-coupled fluorescence | inhibition, % at 15 µM | 330,000 compounds, 1.1% hits; in the data active = inhibition above about 15%
Target sequence (Q9NXA8 whole entry, looked up): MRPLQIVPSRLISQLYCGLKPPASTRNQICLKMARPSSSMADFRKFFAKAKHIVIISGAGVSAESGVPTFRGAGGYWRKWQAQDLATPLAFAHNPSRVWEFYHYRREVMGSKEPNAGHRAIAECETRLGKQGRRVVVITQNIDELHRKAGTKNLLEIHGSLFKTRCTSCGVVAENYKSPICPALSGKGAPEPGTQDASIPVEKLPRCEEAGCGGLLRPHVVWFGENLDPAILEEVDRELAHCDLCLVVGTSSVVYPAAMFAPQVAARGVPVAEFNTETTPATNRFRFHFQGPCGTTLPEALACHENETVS
Cneo AK release = Cryptococcus neoformans lysis via adenylate kinase release | C. neoformans lysis, adenylate kinase release luminescence, 4 h; normalised: neutral wells 0, clomiphene wells 100 | lysis activity, % at 15 µM | 360,000 compounds, 0.2% hits;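 active = mean lysis activity across replicates of at least 80%, whatever share of replicates individually reach that level; inactive = mean lysis activity below 80%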
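Material – log-phase Cryptococcus neoformans yeast cells · Input – 5 × 10^6 yeast cells/mL · Medium – fresh YPD growth medium · Doses – single compound concentration per well · Timing – static 4 h at 37 °C with compound, 1 h detection · Detection – adenylate kinase release luminescence · Read-out – signal increase indicating cell lysis · Control set – Clomiphene as positive lysis control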
rRNA inh HTS = inhibits bacterial ribosomal RNA function over humanized ribosomes | E. coli WT GFP vs humanized-ribosome RFP mutants, fluorescence, 24 h; stronger effect = lower value; DMSO median 0, no signal -100 | 350,000 compounds, 1.6% hits | AID 720706 | GFP signal change (wild-type ribosome), % (test concentration not listed);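 active = significant combined selectivity score with lowered wild-type GFP, culture density cut under 30%, mutant RFP and density less affected; inactive = any of these conditions unmet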
S100A4 MyoIIA = blocks human S100A4 binding to myosin IIA peptide; P26447; S100A4/TAMRA-MyoIIA peptide fluorescence polarization; inhibition, % at 10.7 µM; 360,000 compounds, 0.14% hits; AID 652163;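 active = mean inhibition of at least 70% across replicates, with every replicate also reaching that level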
Target sequence (P26447 whole entry, looked up): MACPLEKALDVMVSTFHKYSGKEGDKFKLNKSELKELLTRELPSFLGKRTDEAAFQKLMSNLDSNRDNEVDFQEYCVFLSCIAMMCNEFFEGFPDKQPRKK
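Test system: S100A4 monomer protein; Medium: HEPES pH 7.2 with CaCl2, KCl, NaCl, DTT, Triton; Probe or stimulus: TAMRA-labelled myosin IIA heavy-chain peptide probe, 5 nM; Doses: one dose per compound; Times: polarization read 5 min after assay mix addition, stable 5–60 min; Benchmarks: neutral control DMSO, positive control TFP.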
Numbers without * were called inactive; . = no result shown. In the library only some 3% were active in any assay of this set; here they are far more common.

SMILES	PGC1a acetyl inh	Statin myotox sup	SIRT5 block	Cneo AK release	rRNA inh HTS	S100A4 MyoIIA
O=C(O)COc1ccc(/C=N/NC(=O)c2ccc(-c3csc(Nc4ccc(Cl)cc4)n3)cc2)cc1	3.7	0.9	28.4*	-1.9	2.9	0.8
COC(=O)c1ccc(CSc2n[nH]c(=S)s2)o1	-6.5	0.2	.	0.3	.	.
CO[C@@H]1CN(C)C(=O)c2cc(NC(=O)c3ccccc3F)ccc2OC[C@@H](C)N(C(C)=O)C[C@H]1C	13.9	2.5	-2.6	48.8	0.3	22.1
Cc1ccc2c(c1)N(CC(=O)NCCc1c[nH]c3ccccc13)C(=O)CO2	.	79.7*	.	-1.5	.	.
C[C@@H]1CN([C@@H](C)CO)C(=O)c2cc(NC(=O)CCCN(C)C)ccc2O[C@@H]1CN(C)Cc1ccc(C(=O)O)cc1	1.7	-16.5	-1.3	-0.1	5.3	-0.7
CC(CCCN(C)C)C(Cc1ccccc1)c1ccccc1 (centres undefined)	4.8	.	-7.3	1.9	-47.5*	-17.0
COc1ccc(C#Cc2ccc([C@H]3[C@@H](CO)N4CCCCN(C(=O)Nc5ccc(F)cc5)C[C@H]34)cc2)cc1	-56.8	.	5.3	52.8	-52.8	6.7
Cc1ccc2nc(-c3cccnc3)c(Nc3ccccc3C)n2c1	3.9	1.9	4.1	-2.4	0.5	3.3
Cc1nn(-c2ccccc2)cc1/C=N/NC(N)=S	-25.5	.	-0.5	18.7	-21.0*	7.5
C[C@H](CO)N1C[C@H](C)[C@H](CN(C)C(=O)CCCN(C)C)OCc2cn(nn2)CCCC1=O	1.6	4.2	17.2*	-3.1	0.9	20.1
COc1ccc2c3c([nH]c2c1)[C@H](CO)N(C(=O)c1cnccn1)CC31CCN(C(=O)c2cnccn2)CC1	-1.4	.	.	.	4.9	1.0
CSCCC(=O)Nc1nc(-c2ccccn2)cs1	.	.	-1.4	.	-29.2*	0.6
C=CCn1c(=N)c(C(=O)NCCCOC)cc2c(=O)n3cccc(C)c3nc21	-1.1	-2.2	.	-0.3	.	.
CN1C(=O)c2cc(NC(=O)c3cccs3)ccc2OC[C@@H]2O[C@@H](CC(=O)O)CC[C@H]21	1.1	-3.8	-2.9	-4.5	2.2	-1.2
COc1ccc(S(=O)(=O)Nc2ccc3c(c2)C(=O)N([C@@H](C)CO)C[C@H](C)[C@@H](CN(C)C(=O)C2CCCCC2)OCCCC[C@H](C)O3)cc1	-0.5	.	1.1	-1.7	-3.0	-20.4
C[C@@H]1CCCCO[C@@H](CN(C)S(=O)(=O)c2cn(C)cn2)[C@@H](C)CN([C@H](C)CO)C(=O)c2cc(NS(=O)(=O)c3ccc(Cl)cc3)ccc2O1	3.8	.	2.3	1.5	1.5	103.1*
CCC(=O)N1C[C@H](C)[C@@H](OC)CN(C)C(=O)c2ccc(NC(=O)Nc3ccc(Cl)cc3)cc2OC[C@@H]1C	2.4	.	2.3	.	-1.8	-8.9
CCOC(=O)C1CCCN(C(=O)c2cc3c(-c4cccc(OC)c4)nn(C)c3s2)C1 (centres undefined)	-3.4	95.7*	.	-1.7	.	.
C[C@@H]1CCCCO[C@H](CN(C)Cc2ccncc2)[C@@H](C)CN([C@H](C)CO)C(=O)c2cc(NC(=O)Nc3ccc4c(c3)OCO4)ccc2O1	7.0	.	-2.9	-0.2	-0.7	0.8
COc1ccccc1C#Cc1ccc2c(c1)[C@H]1[C@H](CCN1C(=O)c1ccccc1)[C@H](CO)N2	-11.7	-38.8	4.9	-3.1	-5.6	-15.9
O=C1CC(C(=O)N2CCN(c3ccccn3)CC2)CN1Cc1ccccc1Cl (centres undefined)	0.4	16.4	0.3	0.3	6.4	185.0*
CCCNC(=O)N1CC2(CN(C(=O)Cc3cccnc3)C2)c2c([nH]c3cc(OC)ccc23)[C@H]1CO	-5.1	.	-1.9	.	2.7	-1.1
C[C@@H]1CN([C@@H](C)CO)C(=O)c2cc(NC(=O)CCN3CCOCC3)ccc2O[C@@H]1CN(C)Cc1ccc2c(c1)OCO2	-0.7	0.4	4.9	0.8	0.6	7.3
COc1ccc(OC)c(S(=O)(=O)NCc2ccccc2)c1	.	2.0	.	2.9	.	.
COc1ccc(OC)c(C(=O)COC(=O)c2ccc([N+](=O)[O-])o2)c1	.	4.4	0.1	-1.9	-19.6*	-4.6
SMILES	PGC1a acetyl inh	Statin myotox sup	SIRT5 block	Cneo AK release	rRNA inh HTS	S100A4 MyoIIA
CN1C(=O)c2cc(NC(=O)c3cccs3)ccc2OC[C@@H]2O[C@@H](CC(=O)NCCN3CCCCC3)CC[C@H]21	-2.2	11.7	-1.4	-3.8	3.7	-3.6
COCCCN1C(=O)C(CC(=O)NC(c2ccccc2)c2ccccc2)CC(C(=O)N(C)C)=C1C (centres undefined)	1.9	7.5	-4.2	0.8	2.5	-5.5
C[C@H]1CN([C@@H](C)CO)C(=O)c2cc(NC(=O)Cc3cn(C)c4ccccc34)ccc2O[C@H]1CN(C)Cc1ccc(C(F)(F)F)cc1	11.9	46.1	-1.8	5.2	0.7	11.3
CNC[C@H]1Oc2ncc(Br)cc2C(=O)N([C@@H](C)CO)C[C@@H]1C	1.5	0.5	.	.	2.7	.
C[C@@H]1CN([C@@H](C)CO)C(=O)c2cccc(NC(=O)C3CC3)c2O[C@@H]1CN(C)Cc1ccc(C(=O)O)cc1	1.2	22.9	0.8	53.0	6.5	10.5
C[C@@H]1CN([C@H](C)CO)C(=O)Cc2cc(NC(=O)Nc3ccc4c(c3)OCO4)ccc2O[C@H]1CN(C)Cc1ccc(Oc2ccccc2)cc1	-13.2	39.0	1.1	42.3	0.6	-11.8
CO[C@@H]1CN(C)C(=O)c2ccc(NC(=O)c3ccc(F)cc3)cc2OC[C@H](C)N(C(=O)CC2CC2)C[C@H]1C	7.6	1.1	0.5	18.7	-1.0	117.2*
COc1ccc(S(=O)(=O)NCc2cccnc2)c2ccccc12	-3.0	93.8*	-1.8	0.7	-2.2	0.4
COc1ccc(NC(=O)c2cccn(CC=C(C)C)c2=O)cc1	8.5	2.8	-0.1	.	-26.5*	-2.6
CCCCn1c(SCC(=O)NCc2ccc3c(c2)OCO3)nnc1C(CC)N(C)C (centres undefined)	43.7*	1.4	-1.7	-2.4	10.2	3.2
O=C(NC1CC1)C1CCN(C2CCN(C(=O)CC3=CCCCC3)CC2)CC1	0.8	-4.1	28.9*	-5.8	0.7	-4.6
Cc1ccc(C(=O)c2cn[nH]c2-c2ccccc2O)cc1	-1.5	23.4	.	-2.4	.	.
O=C(Nc1ccc(Nc2ccccc2)cc1)c1c(F)c(F)c(F)c(F)c1F	3.2	-21.1	-4.6	-1.2	-1.1	-1.7
C[C@@H]1CN([C@H](C)CO)C(=O)Cc2cc(NC(=O)CCCCCC(=O)Nc3ccccc3N)ccc2O[C@H]1CN(C)Cc1ccc2c(c1)OCO2	3.5	19.2	.	91.7*	-5.1	0.8
CCN(C[C@@H]1[C@@H](c2ccccc2)[C@H](CO)N1C(=O)C1CC1)C(=O)NC1CCCC1	10.1	-5.5	32.0*	-0.1	-1.6	9.7
Cc1cc(C(=O)COC(=O)c2ccc(Br)o2)c(C)n1C	-3.0	-4.1	3.9	-0.5	-22.9*	2.5
